# Screens: PubChem, Sanford-Burnham Center for Chemical Genomics
# PABP1 MLLE inh – blocks PAM2 peptide binding to the PABP1 MLLE domain | inhibition, % at 20 µM | P11940 | GST-MLLE / FITC-PAM2 fluorescence polarization | actives 0.36% (n = 360,000); in the data active means inhibition above about 35%, passing the limit was not always enough;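 further: plate controls were DMSO wells with GST-MLLE for no effect and wells lacking GST-MLLE protein for full effect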
# PABP FP inh – blocks human PABP binding to poly(A) RNA; inhibition, % at 35 µM; fluorescence polarization; actives 1% (n = 290,000); P11940; AID 2014;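 further: calls also rest on retests at 20 µM and on dose response follow-up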
# eIF4H inh – inhibitors of RNA binding by human eIF4H | eIF4H fluorescence polarization binding assay | Q15056 | actives 0.94% (n = 290,000) | inhibition, % at 35 µM;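 further: calls also rest on retests at 20 µM and on dose response follow-up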
# SKN-1 block – inhibitors of C. elegans SKN-1. actives 0.49% (n = 360,000). inhibition, % at 21.8 µM. C. elegans VP596 Pgst-4::GFP/RFP ratio, acrylamide-induced, 24 h;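 active means interference check ratio from 0.5 to 1.5 plus GFP to RFP signal ratio inhibition reaching or exceeding a fixed threshold, cut at about 30% in these data, passing the limit was not always enough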
# MT1-MMP act inh – MT1-MMP (human) activation inhibition; P50281; HT1080 RFP-PRO-GFP cells, GFP/RFP ratio fluorescence, overnight; percent of plate control window, DMSO zero; GFP/RFP ratio change, % at 20 µM; actives 0.061% (n = 360,000);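 active means GFP/RFP ratio change of at least 30% with cell ATP level not reduced by more than half and red fluorescence within 50% of control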
#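 Assay system: RFP-PRO-GFP reporter HT1080 cells; read-out basis: GFP/RFP fluorescence ratio; benchmarks: DMSO wells and RFP-L50D-GFP cells; doses: 20 µM single dose, 1% DMSO; schedule: overnight cell settling, then overnight compound exposure, 37 °C, 5% CO2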
# * hit, by the source's call; u = inconclusive; x = not tested or not shown; + = active, no number. Most compounds without a hit are left out; they make up all but 1.7% or so of the library. Unless noted, how the calls were made is not given here.
SMILES,PABP1 MLLE inh,PABP FP inh,eIF4H inh,SKN-1 block,MT1-MMP act inh
O=C1CN(C(=O)COC(=O)c2cc(S(=O)(=O)N3CCOCC3)ccc2Cl)c2ccccc2N1,4,-3,-9,10,-1
Cn1c(=O)c2c(-c3ccccc3)n(-c3ccc(N)cc3)cc2n(C)c1=O,57*,x,x,49*,-4
Cc1ccc(NC(=S)Nc2ccc(F)cc2)cc1C,31,3,0,-11,6
COc1ccc(N2CSC3=C(C#N)C(c4cccs4)CC(=O)N3C2)cc1 (stereo not given),-41,62*,15*,-2,-2
N#Cc1c(SCC(=O)Nc2nncs2)sc2c(O)cc(=O)[nH]c12,-8,80*,101*,-11,-4
O=C(Nc1cccc(C(=O)N2CCOCC2)c1)C1CC1,-2,x,x,-8,1
O=C(N/N=C/C=C\c1ccco1)c1cccnc1,2,41*,62*,2,-2
COC(=O)C1=C(C(=O)OC)SC(=C2C(=S)C(C)(C)N(C(=O)C3CC3)c3ccccc32)S1,40*,0,-14,17,29
CC(C(=O)c1ccc(Br)cc1)[n+]1cccc2ccccc21 (stereo not given),-28,31*,90,37,-65
COc1ccccc1NC(=O)c1ccc(NC(=O)c2nc3nccc(C)n3n2)cc1,9,x,x,2,2
CCN(CC(=O)Nc1ccc(OC)cc1)C(=O)CSCc1c(C)noc1C,158*,x,x,5,-3
O=C(O)c1cccc(-n2cccc2/C=N/O)c1,13,63*,92*,-20,7
c1cncc(-c2nn3c(Cn4nnc5ccccc54)nnc3s2)c1,33,3,-2,-9,-12
CCC(C)NS(=O)(=O)c1cc2c3c(c1)CCC(=O)N3CCC2 (stereo not given),-5,8,3,1,0
CCC(C)NC(=O)c1cc(-c2ccc3c(c2)OCO3)on1 (stereo not given),2,2,0,8,-1
Cn1c(=O)oc2cc(S(=O)(=O)NCc3ccc(C(=O)O)cc3)ccc21,1,u,u,-11,x
Cc1cc(-c2nnn(CCCOC(C)(C)C)c2C)ccc1-c1cn(CCCOC(C)(C)C)nn1,-8,x,x,37*,-5
CN1C(=O)C2(OCC(CO)([N+](=O)[O-])CO2)c2ccccc21 (stereo not given),-8,2,-3,-1,0
CCc1ccc(NC(=O)C(=O)N/N=C(\C)CC(=O)Nc2ccccn2)cc1,16,12*,98,-3,9
COc1ccc(NS(=O)(=O)c2cccc(C(=O)NNC(=O)c3ccc(=O)[nH]c3)c2)cc1,1,x,x,-2,0
CCN(CC)S(=O)(=O)c1ccc(C(=O)NCCOC(=O)c2ccc(F)cc2F)cc1,13,-9,17,20,1
CC1(C)Cc2c(sc3[nH]c(=S)n(Cc4ccco4)c(=O)c23)CO1,9,21,31,6,1
Cc1cc(OC(C)C(=O)NC(Cc2c[nH]c3ccc(O)cc23)C(=O)O)c2c(C)cc(=O)oc2c1 (stereo not given),7,31,56,1,5
COc1cccc2c(=O)c3cccc(N)c3[nH]c12,7,8.7*,94*,1,-6
CC(CN1CCCCCC1)C(=O)NN (stereo not given),-13,82*,+,4,3
SMILES,PABP1 MLLE inh,PABP FP inh,eIF4H inh,SKN-1 block,MT1-MMP act inh
COC(=O)C1=C(C)N(c2ccc(OC)cc2)C(=O)/C1=C\c1cccs1,-9,71*,+,1,-2
O=C(COc1ncnc2c(Cl)cc(Cl)cc12)N1CCCCC1,-12,-11,-11,30*,2
CC(=O)N1CCN(c2ccc(NC(=S)NC(=O)COc3ccc(C(C)(C)C)cc3)cc2)CC1,44*,13,6,13,-3
N#Cc1c2ccc(OCC(N)=O)cc2n2ccccc12,35,-5,32,9,-8
O=S(=O)(Nc1cc(Sc2cccc3cccnc23)c(O)c2ccccc12)c1ccccc1,x,+,75*,x,x
Cc1ccc(C(=O)COC(=O)CCC(=O)Nc2ccccc2Cl)cc1[N+](=O)[O-],-1,102*,4.8*,7,0
